This data set has as its system MS2 coat protein. Nature of the data set: apparent Kd, MS2 coat protein; higher = weaker binding; RNA-MaP array; tryptophan 2.4 mM where present. In a few lines:
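Green signal from SNAP-549-labelled MS2 coat protein was normalised to red-channel RNA signal and to the median Fmax of control clusters. The protein was titrated from 0.7 or 1.5 nM, doubling to 3 µM, without and then with constant ligand, over designs transcribed by stalled E. coli RNA polymerase on Illumina sequencing-chip clusters, in 100 mM Tris-HCl pH 7.5, 80 mM KCl, 4 mM MgCl2, BSA, DTT, yeast tRNA and Tween-20. The apparent Kd is the median of filtered per-cluster binding-curve fits.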

[1] abbreviates: designed as: ON switch for tryptophan, no ligand.
The mark [2] stands for this setting: ligand present: tryptophan, designed as: ON switch for tryptophan.
The mark [3] stands for this setting: designed as: OFF switch for tryptophan, no ligand.
Setting [4] is: ligand present: tryptophan, designed as: OFF switch for tryptophan.

By apparent Kd is commonly meant a dissociation constant that holds for the conditions of the assay. As for “UAUGAGCGCACGGCCGCCACUGUCUUCAUCUGUUUGUCUACAUGAGGAUCACCCAUGUUGGUUUACAGGACCGGGUGCAACUAUG”, the “apparent Kd” value runs as follows: under setting [1], 27.8 nM; under setting [2], 22.4 nM.
For “AACACAUGAGGAUCACCCAUGUUCUCGUGUCGAGGACCGGUACGGCCGCCACUCGGUUCUCGCGAGGAUGGUCAAAGACUAUCCA”, in that order: 47.7 nM and 42 nM.
In the case of “UUAUAUACUACGGCCGCCACUGAACAUGAGGAUCACCCAUGUAAUGUUCAGAUUUUUUUUUUUUACAGGACCGGGUAGAAUUAAA”, the “apparent Kd” value reads like this: under setting [1], 159 nM; under setting [2], 133 nM.
“UGGGUCGGAUGAGUAAAUUGUCGGACUCAUCGAGGACCGGUACGGCCGCCACUCGGUUGUACAUGAGGAUCACCCAUGUCAGGGU”: the “apparent Kd” value reads like this: under setting [1], 364 nM; under setting [2], 223 nM.
“AGAUUCGACACGGCCGCCACUUGGAGUGGCUGCUAGCAUGUUACACAUGAGGAUCACCCAUGUCUAAGGACCGGGUGUUGAGUCU”: the “apparent Kd” value by setting is: under setting [3], 41.1 nM; under setting [4], 216 nM.
For the sequence “CCAUCUUCAUCGGCCGCCACUGAACCAAGGAGACAUGAGGAUCACCCAUGUAUGGGAAACCAUCAUAGGACCGGGAUGAAGGUGG”, the “apparent Kd” value reads like this: under setting [1], 36.1 nM; under setting [2], 30.9 nM.
In the case of “UAACAUGAGGAUCACCCAUGUUUGAAGGAACGAGGACCGGUACGGCCGCCACUCGACGAGUGGAUGAGAAGUGGGAUAGUGUGCU”, the “apparent Kd” value came out at 13.2 nM under setting [1] and 13.8 nM under setting [2].
As to “CGUAUUGGAAACAGUACGAGUGAUCCGGUCCGAGGACCGGUACGGCCGCCACUCGAAAUAAAUAAACAUGAGGAUCACCCAUGUA”, the “apparent Kd” value under setting [3] amounted to 18.6 nM and the “apparent Kd” value under setting [4] is 28.4 nM.
The matching figures for “AAGACAUGAGGAUCACCCAUGUCGUGUGAACGAGGACCGGUACGGCCGCCACUCGUUUGAAAAUAAACGAAUGCGGCCUGGGAAA”: 11 nM and 14.2 nM.

The values are drawn from the EternaBench riboswitch data.
